The sample as a whole holds a higher share of hits than the screen did.
CHOP inhibitor – CHOP inhibition in unfolded protein response | CHO-K1 CHOP-promoter luciferase, tunicamycin-induced, 15-18 h | inhibition, % at 10 µM | 220,000 tested, 3.8% active | AID 2732;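 active = compounds that reduced the stress-induced luciferase reporter signal by more than about 70% of percent inhibition, limit read from the data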;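 also: 0% = tunicamycin plus vehicle and 100% = wells without tunicamycin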
Fh CTSL1 inh – counter-screen for PFM18AAP inhibitors: inhibitors of F. hepatica cathepsin L1 | recombinant F. hepatica cathepsin L1, Z-Leu-Arg-MCA fluorescence | inhibition, % at 5.96 µM | 300,000 tested, 0.49% active | AID 1906;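 active = inhibition above the mean of all tested compounds plus 3 SD, set per screening campaign, cut at about 17% in these data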;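 also: 0% = plate median of test compound wells and 100% = 1 µM Z-Phe-Ala-diazomethylketone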
UPR CHOP act – apoptotic UPR (CHOP) activation; AID 449763; CHO-CHOP luciferase reporter, luminescence; percent of tunicamycin response over DMSO baseline; activation, % at 10 µM; 330,000 tested, 0.34% active;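 active = at 10 µM dose, activation of 40% or more, normalized to positive control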;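 also: 100% = tunicamycin at 10 µg/mL and 0% = DMSO alone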
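Test system: CHO-CHOP cells, stable luciferase reporter of PERK-eIF2a-CHOP signalling | Quantity: 500 CHO-CHOP cells per well | Buffer or medium: F12 plus 10% serum | Compound dosing: 10 µM single point, 0.5% DMSO | Schedule: 6 h compound treatment, 37 °C | Signal: Luciferase luminescence | Control set: Tunicamycin high control, DMSO low control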
XBP1 UPR activ – adaptive UPR (XBP1) activation. CHO-XBP1 luciferase reporter, IRE1-XBP1 UPR activation, luminescence; percent of tunicamycin response, DMSO as zero. activation, % at 20 µM. 330,000 tested, 0.33% active. AID 463104;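 active = versus positive control, 20 µM dose yields 30% or more activation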;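 also: 100% = tunicamycin at 10 µg/mL and 0% = DMSO only wells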
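Material – CHO cell line with stable XBP1 luciferase reporter · Buffer or medium – F12 plus 10% FBS · Compound – single point, 20 µM final compound, 1% DMSO · Schedule – 16-18 h cell attachment at 37 °C, then 6 h compound exposure · Signal – Steady-Glo luminescence read · Benchmarks – high control tunicamycin 10 µg/mL final, low control DMSO vehicle only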
UCH37 inh – inhibitors of human deubiquitinating enzyme UCH37 | Q9Y5K5 | 330,000 tested, 0.33% active | AID 588478 | purified proteasome/UCH37, Ub-AMC cleavage fluorescence | inhibition, % (concentration not given with the values);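 active = mean inhibition over replicate wells above about 20%, limit read from the data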;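 also: 0% = compound-free wells with enzyme and 100% = wells lacking proteasome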
Target sequence (Q9Y5K5 whole entry, looked up): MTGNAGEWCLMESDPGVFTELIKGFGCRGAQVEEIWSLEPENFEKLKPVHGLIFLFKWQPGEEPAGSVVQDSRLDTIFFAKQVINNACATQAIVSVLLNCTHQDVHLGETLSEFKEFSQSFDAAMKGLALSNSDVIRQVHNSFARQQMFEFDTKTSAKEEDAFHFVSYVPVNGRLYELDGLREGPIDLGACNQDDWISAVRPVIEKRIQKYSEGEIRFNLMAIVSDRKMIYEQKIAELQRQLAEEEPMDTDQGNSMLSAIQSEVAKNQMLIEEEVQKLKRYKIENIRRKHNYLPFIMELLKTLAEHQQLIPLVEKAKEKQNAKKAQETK
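Material: human UCH37 enzyme supplied as purified proteasome complex. Measure: % inhibition of Ub-AMC cleavage fluorescence. Medium: pH 7.4 Tris-HCl (50 mM) with ovalbumin, ATP-MgCl2, DTT. Times: 30 min preincubation with enzyme, 25 min cleavage at room temperature. Detection: AMC fluorescence intensity at 355/460 nm.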
Starred values were filed as active, the others as inactive; i = inactive; nt = no result given.

SMILES	CHOP inhibitor	Fh CTSL1 inh	UPR CHOP act	XBP1 UPR activ	UCH37 inh
O=C(NN=Cc1ccncc1)C1CC1C(=O)NN=Cc1ccncc1 (stereo not drawn)	nt	nt	nt	nt	4.0
CN1CCc2cccc3c2C1Cc1ccc(O)c(O)c1-3 (stereo not drawn)	73.5*	-2.4	-1.0	-6.3	-0.9
CC(C)(C)c1cc(OC(=O)C2CCCC2)ccc1O	nt	1.5	0.6	-5.6	1.9
Cc1cc(C=Nn2cnnc2)c(C)n1-c1ccc(OCc2ccc(Cl)cc2)cc1	nt	nt	nt	nt	-0.4
OC[C@@H](O)[C@H](O)C(C=NNc1ccccc1)=NNc1ccccc1	nt	nt	nt	nt	2.7
CC(C)CN(CCNC(=O)CN1C(=O)COc2ccc(S(=O)(=O)N3CCC(C)CC3)cc21)CC(C)C	nt	19.9*	-1.1	-2.6	2.2
O=C(CC(c1ccco1)C1CCCCC1=O)c1ccccc1 (stereo not drawn)	32.1	52.0*	-0.3	-3.1	0.6
O=C(CC(=O)NN=Cc1cccs1)NCc1ccccc1	nt	nt	nt	nt	2.9
Cc1ccc(C(C(=O)NC2CCCCC2)N(Cc2ccco2)C(=O)Cc2c[nH]c3ccccc23)o1 (stereo not drawn)	86.5*	1.4	-0.7	0.1	5.4
COn1c(SC2CCCCC2)nc2ccccc2c1=O	83.2*	7.0	1.6	1.1	2.0
CCOC(=O)c1cnc2nc(NCc3ccc(OC)c(OC)c3)[nH]n2c1=O	6.8	20.0*	-1.5	-0.9	1.2
O=C(Nc1cccc2ccccc12)C(=O)C1C(=O)Nc2ccccc21 (stereo not drawn)	29.0	3.3	0.9	-0.5	11.3
Cc1cc(NC(=O)CSc2nc(C(C)C)nc3sc4c(c23)CCCC4)no1	76.7*	1.1	0.8	5.9	-1.4
Cc1ccc2nc(NC(=O)CCNS(=O)(=O)c3ccc(Br)s3)sc2c1	71.2*	-0.2	1.7	-0.6	1.9
CCOC(=O)c1c(NC(=O)c2ccncc2)sc(C)c1C	29.4	5.2	0.2	3.3	0.1
O=C(CN1C(=O)C2C3C=CC(C3)C2C1=O)Nc1ccc2nccnc2c1 (stereo not drawn)	-16.7	20.3*	-0.4	0.3	-152.0
Cc1ccc(OCCn2c(C)c(C=Nn3cnnc3)c3ccccc32)cc1	nt	nt	nt	nt	6.3
O=C(c1ccc(COc2ccccc2Cl)o1)N1N=C(C(F)F)CC1(O)C(F)F (stereo not drawn)	74.7*	-2.6	0.0	-3.4	6.4
O=S(=O)(Nc1ccc(N=Nc2ccccc2)cc1)c1ccccc1	95.2*	1.4	0.7	-0.5	3.8
O=C(Cn1cc2c(n1)CCCC2)Nc1cc(-c2cccc(Cl)c2)no1	95.4*	3.5	0.3	3.8	5.0
Cc1c(Cl)cccc1NC(=S)N=Nc1c(O)n(CN2CCOCC2)c2ccccc12	87.2*	0.6	14.2	7.0	nt
CN1CCN(CC(=O)Nc2ccc(Oc3ccccc3)cc2)CC1	-21.1	-1.6	3.0	0.5	2.1
COC(=O)c1ccc(-n2ccnc2)cc1	20.6	-2.9	-3.0	1.9	3.3
CCOC(=O)NC(c1ccccc1)C1CCCCC1=O (stereo not drawn)	-29.9	-1.5	1.1	-0.2	-0.3
CCOC(=O)c1c(C)[nH]c(C(=O)OCC(=O)Nc2ccc(OC)c(Cl)c2)c1C	87.0*	-0.5	-2.1	0.8	1.3
SMILES	CHOP inhibitor	Fh CTSL1 inh	UPR CHOP act	XBP1 UPR activ	UCH37 inh
O=S(=O)(c1ccccc1)N(CC(O)Cn1c2ccccc2c2ccccc21)c1ccccc1 (stereo not drawn)	32.8	-0.3	0.3	0.2	0.0
O=C(CSc1nnc(-c2ccc(Br)cc2)o1)Nc1cccc(C(=O)O)c1	nt	-2.0	-1.6	-7.0	-0.3
CC(C)(C)c1ccc(Cn2c(=N)n(CC(O)c3ccco3)c3ccccc32)cc1 (stereo not drawn)	76.0*	-1.0	-2.2	2.5	2.8
Cc1cc(C)nc(N/N=C/C2=C(O)CC(c3ccc(F)cc3)CC2=O)n1 (stereo not drawn)	74.9*	-1.3	10.6	-2.6	2.0
COC(=O)c1c(NC(C)=O)sc(C)c1C	12.4	3.7	1.2	-3.2	4.5
COc1cc(C2CC(c3cccs3)=NN2C(=O)CCl)ccc1OC(F)F (stereo not drawn)	nt	59.2*	-7.9	-13.5	nt
O=C(COC(=O)c1ccccc1)NCc1ccco1	5.6	0.1	0.4	1.2	2.1
Cc1ccc(S(=O)(=O)N(CCC(=O)Nc2ccc(OC(F)(F)F)cc2)c2ccccc2)cc1	83.0*	1.3	2.2	-1.8	5.0
O=C(COC(=O)c1ccccc1C(=O)c1ccc(Cl)c([N+](=O)[O-])c1)NC1CC1	106.0*	2.5	19.1	-4.3	1.9
COC(=O)c1ccc(Cn2c(C)cc(C)[n+]2C)o1	72.7*	2.9	1.5	-1.5	4.3
O=C(Cn1cncn1)NN=Cc1cccnc1	nt	nt	nt	nt	3.7
O=C(c1cccs1)N1CCN(CCCc2ccccc2)CC1	75.3*	-0.3	-1.1	-0.5	5.6
N#Cc1c(NC(=O)CSc2ncn[nH]2)sc2c1CCCCC2	91.3*	5.2	-7.0	-4.7	7.3
Cc1ccc(S(=O)(=O)NC2=C(N3CCN(Cc4ccccc4)CC3)C(=O)c3ccccc3C2=O)cc1	30.7	-1.8	3.1	-0.1	5.6
CC(C)C(NC(=O)c1ccco1)C(=O)NCC(c1ccco1)N(C)C (stereo not drawn)	-12.9	63.1*	-0.7	3.1	1.3
Cc1cccc(-c2cc3nc(-c4ccccc4)cc(N4CCC5(CC4)OCCO5)n3n2)c1	7.3	20.5*	1.3	-2.4	-4.7
N#Cc1c(N)n(CCCN2CCOCC2)c2nc3ccccc3nc12	nt	2.9	-1.7	-2.0	i
COc1cc(CNc2ccc3[nH]c(=O)[nH]c3c2)ccc1OCc1ccccc1F	nt	3.0	13.8	0.9	-1.9
C/C(C=NNc1nc2ccccc2[nH]1)=C\c1ccccc1	nt	nt	nt	nt	-9.6
COc1ccc(C(=O)NCC(C)(C)SCc2c(C)cc(C)cc2C)cc1	73.4*	-6.8	-2.1	-2.7	2.0
Cc1ccccc1/C=C/c1nc2ccccc2c(=O)[nH]1	9.4	2.4	3.5	-2.8	-179.6
COc1ccc(N=Cc2c(O)ccc3ccccc23)cc1	79.5*	2.3	-0.3	-3.9	2.4
O=C(Oc1ccc2c(-c3ccccc3)cc(=O)oc2c1)c1cccs1	17.9	-0.6	0.4	1.6	4.6
CC(=NNc1nccnc1Cl)c1c(F)c(F)c(F)c(F)c1F	nt	nt	nt	nt	2.0
O=S(=O)(NN=Cc1ccc2c(c1)OCO2)c1ccccc1	nt	nt	nt	nt	4.2
Cc1ccccc1/C=C\c1nc2ccccc2c(=O)[nH]1	83.9*	3.1	3.4	-2.6	-150.0
Cc1nn(-c2nc(-c3ccco3)cc(C(F)(F)F)n2)c(C)c1Cl	88.0*	-3.4	-1.5	0.2	-5.3
CCOc1ccc(NC(=O)Cn2nnc3c(cnn3-c3ccc(F)cc3)c2=O)cc1	72.2*	0.9	0.0	1.6	-29.0
Fc1ccccc1N1CCN(Cc2nc(-c3ccccc3)no2)CC1	86.3*	1.1	1.3	-1.6	5.3
